Assay results pooled from the literature.
Compare with care: the assays were run in different laboratories.
CNR2: Cannabinoid receptor 2 (CNR2, Homo sapiens, UniProt P34972)
CHRNA7: Neuronal acetylcholine receptor subunit alpha-7 (CHRNA7, Homo sapiens, UniProt P36544)
Ntsr1: Neurotensin receptor type 1 (Ntsr1, Rattus norvegicus, UniProt P20789)
HRH3: Histamine H3 receptor (HRH3, Homo sapiens, UniProt Q9Y5N1)

CCCCCc1cc(O)c2c(c1)OC(C)(CCC=C(C)C)C=C2 (stereo not drawn)
Ki (CNR2; ligand displacement, radioligand; cell membranes): 1740 nM

CC(C)(C)OC(=O)N1CCN(C(=O)n2cc(-c3ccc(OC(F)(F)F)cc3)nn2)C(Cc2ccccc2)C1 (stereo not drawn)
IC50 (Monoacylglycerol lipase ABHD6 (Abhd6, Mus musculus, UniProt Q8R2Y0); enzyme activity, inhibitor): 8.1 nM

COc1ccc2[nH]c3c(c2c1)CCN(C)CC3
IC50 (CHRNA7; ion current, antagonist, two-electrode voltage clamp; oocytes): 11200 nM

CC(C)C[C@H](NC(=O)[C@@H](N)C(C)(C)C)C(=O)N[C@@H](CCCNC(=N)N)C(=O)N[C@@H](CCCCN)C(=O)N1CCC[C@H]1C(=O)N[C@@H](Cc1ccc(O)cc1)C(=O)O
Ki (Ntsr1; ligand displacement, flow cytometry): > 100000 nM

COc1ccc2c3c([nH]c2c1)CCN(C)CC3
IC50 (CHRNA7; ion current, antagonist, two-electrode voltage clamp; oocytes): 10300 nM

CCC(CC)(NC(=O)c1ccc(N2CC(OC)C2)c(OC[C@H]2C[C@@H]2CO)n1)C(=O)NCCOCCOCCNC(=O)c1ccc2c(c1)C1(OC2=O)c2ccc(N(C)C)cc2[Si](C)(C)c2cc(N(C)C)ccc21
Ki (CNR2; ligand displacement, radioligand; cell membranes): 1620 nM

CC(C)C[C@@H]1NC(=O)[C@H](C(C)(C)C)NC(=O)[C@H](Cc2ccc(O)cc2)NC(=O)[C@@H]2CCCN2C(=O)[C@H](CCCCN)NC(=O)[C@H](CCCNC(=N)N)NC1=O
Ki (Ntsr1; ligand displacement): > 100000 nM

CNC(=O)c1ccc(-c2cnn3ccc(C(=O)N(C)c4ccc(Cl)c(C(=O)OC)c4)cc23)cc1
IC50 (HRH3; cell-free assay): > 30000 nM

CCC(CC)(NC(=O)c1ccc(C2CC2)c(Cc2ccc(F)cc2)n1)C(=O)NCCOCCOCCNC(=O)c1ccc2c(c1)C(=O)OC21c2ccc(N)c(S(=O)(=O)O)c2Oc2c1ccc(N)c2S(=O)(=O)O
Ki (CNR2; ligand displacement, radioligand; cell membranes): 141 nM

C=C1CC[C@H]2O[C@]2(C)CC[C@@H]2[C@@H]1CC2(C)C
Ki (CNR2; ligand displacement, radioligand; cell membranes): > 10000 nM

COC(=O)c1cc(N(C)C(=O)c2ccn3ncc(-c4ccc(C(=O)O)cc4)c3c2)ccc1Cl
IC50 (HRH3; cell-free assay): > 30000 nM

CC[C@H](C)[C@H](NC(C)=O)C(=O)N[C@@H](CCC(=O)O)C(=O)N[C@H](C(=O)N[C@H](C=O)CC(=O)O)[C@@H](C)O
IC50 (Caspase-2 (Homo sapiens, UniProt P42575); enzyme activity, inhibitor): 73.3 nM
